Source: ChEMBL document CHEMBL1157438, “Maleimide and maleic anhydride derivatives from the mycelia of Antrodia cinnamomea and their nitric oxide inhibitory activities in macrophages” (2008)

What was measured:
RAW264.7 [1] = experiment: Antiinflammatory activity in mouse RAW264.7 cells assessed as inhibition of LPS-induced NO production by measuring nitrite level after 24 hrs; assay type: functional
Procedure, shortened: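 RAW264.7 cells in DMEM with 10% heat-inactivated FBS, 37 °C, 5% CO2, 96-well; medium renewed after 24 h, then compounds (0, 1, 5, 10 or 20 µg/mL) added with LPS 1 µg/mL for 24 h. Supernatant mixed 1:1 with Griess reagent, 10 min room temperature, nitrite read at 540 nm. Mean ± SD of three experiments, each in triplicate.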

RAW264.7 [2] = experiment: Cell viability of LPS-stimulated mouse RAW264.7 cells after 24 hrs by MTT assay; assay type: functional; design: concentration or dose not given beside the values
Procedure, shortened: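 Cells cultured as for the nitrite assay (DMEM/10% FBS, medium renewed at 24 h) and exposed to compounds at 0–20 µg/mL plus LPS 1 µg/mL for 24 h. MTT (5 mg/mL stock in PBS, 10 µL per 100 µL culture) added for 4 h at 37 °C, formazan dissolved in DMSO, read at 550 nm; untreated cells set as 100%. Mean ± SD, three experiments in triplicate.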

| Structure (SMILES) | Activity (RAW264.7 [1]) [µM] | Activity (RAW264.7 [2]) [%] |
| --- | --- | --- |
| CC(C)=CCOc1ccc(C2=C(CC(C)C)C(O)OC2=O)cc1 (centres undefined) [ANTROCINNAMOMIN D] | 20 | 88.2 |
| CC(C)=CCOc1ccc(C2=C(CC(C)C)C(=O)OC2=O)cc1 | 20.8 | 67.9 |
| CC(=O)ON1C(=O)C(CC(C)C)=C(c2ccc(OCC=C(C)C)cc2)C1=O [ANTROCINNAMOMINS A] | 12.5 | 91.1 |
| CC(C)=CCOc1ccc(C2=C(CC(C)C)C(=O)NC2=O)cc1 | 10.6 | 69.1 |
| CC(C)CC1=C(c2ccc(O)cc2)C(=O)N(O)C1=O [ANTROCINNAMOMIN B] | 18 | 82.2 |
| CC(C)=CCOc1ccc(C2=C(CC(C)C)C(=O)N(O)C2=O)cc1 | 18.3 | 86.8 |
| CC(C)CC1=C(c2ccc(O)cc2)C(=O)OC1=O [ANTROCINNAMOMIN C] | 21.8 | 76.3 |
